The M2OR odorant receptor database

Legend:
Details in all cases: stereoisomer not certain
[1] = target: T1, UniProt Q8VGZ2
T1 sequence (whole entry): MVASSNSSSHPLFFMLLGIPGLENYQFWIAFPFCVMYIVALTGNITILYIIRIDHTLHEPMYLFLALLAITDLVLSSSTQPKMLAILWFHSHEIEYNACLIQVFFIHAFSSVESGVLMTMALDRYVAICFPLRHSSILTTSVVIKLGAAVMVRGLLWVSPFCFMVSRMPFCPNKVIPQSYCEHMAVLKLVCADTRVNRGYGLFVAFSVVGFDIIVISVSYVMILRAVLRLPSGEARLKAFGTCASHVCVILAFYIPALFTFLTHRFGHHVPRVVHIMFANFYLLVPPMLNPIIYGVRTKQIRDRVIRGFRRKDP
Outline: (§1)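 Values were gathered from published papers (main text and supplementary material), with extra details requested from the original authors when needed, and checked for typos and inconsistencies. Each receptor–molecule pair is called responsive (active) if the original authors judged the measured signal statistically different from baseline, and non-responsive (inactive) otherwise. Assay methods varied by source, often transient mammalian cell-line luciferase assays. Recorded details include cell line, G-protein, co-transfected protein and tags.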

[2] = target: T2, UniProt Q8VGZ7
T2 sequence (whole entry): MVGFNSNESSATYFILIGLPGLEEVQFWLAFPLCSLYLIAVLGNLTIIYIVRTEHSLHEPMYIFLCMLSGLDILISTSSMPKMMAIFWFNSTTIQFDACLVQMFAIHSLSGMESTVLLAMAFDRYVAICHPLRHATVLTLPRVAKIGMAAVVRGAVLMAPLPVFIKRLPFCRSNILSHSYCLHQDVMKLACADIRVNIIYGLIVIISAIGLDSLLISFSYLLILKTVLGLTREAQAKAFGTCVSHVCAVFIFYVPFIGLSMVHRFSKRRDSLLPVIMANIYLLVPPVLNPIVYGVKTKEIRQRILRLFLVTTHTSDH
Outline: as §1

[3] = target: T3, UniProt Q8VH16
T3 sequence (whole entry): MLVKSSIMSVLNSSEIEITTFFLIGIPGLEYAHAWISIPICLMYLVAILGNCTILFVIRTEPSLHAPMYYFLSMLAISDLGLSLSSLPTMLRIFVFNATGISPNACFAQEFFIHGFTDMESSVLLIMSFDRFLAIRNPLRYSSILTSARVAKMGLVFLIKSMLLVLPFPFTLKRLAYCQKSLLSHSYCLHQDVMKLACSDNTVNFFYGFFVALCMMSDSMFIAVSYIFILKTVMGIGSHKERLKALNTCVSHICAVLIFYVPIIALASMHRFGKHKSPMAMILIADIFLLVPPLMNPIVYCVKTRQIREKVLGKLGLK
Outline: as §1

[4] = target: T4, UniProt Q8VH20
T4 sequence (whole entry): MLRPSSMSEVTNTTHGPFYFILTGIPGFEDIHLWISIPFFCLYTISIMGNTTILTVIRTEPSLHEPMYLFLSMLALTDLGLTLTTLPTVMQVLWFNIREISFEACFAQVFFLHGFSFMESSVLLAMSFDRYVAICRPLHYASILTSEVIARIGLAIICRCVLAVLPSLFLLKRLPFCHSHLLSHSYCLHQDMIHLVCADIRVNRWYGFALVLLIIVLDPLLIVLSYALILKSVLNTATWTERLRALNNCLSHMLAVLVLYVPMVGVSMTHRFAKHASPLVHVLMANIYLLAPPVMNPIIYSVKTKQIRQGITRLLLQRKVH
Outline: as §1

[5] = target: T5, UniProt Q8VH21
T5 sequence (whole entry): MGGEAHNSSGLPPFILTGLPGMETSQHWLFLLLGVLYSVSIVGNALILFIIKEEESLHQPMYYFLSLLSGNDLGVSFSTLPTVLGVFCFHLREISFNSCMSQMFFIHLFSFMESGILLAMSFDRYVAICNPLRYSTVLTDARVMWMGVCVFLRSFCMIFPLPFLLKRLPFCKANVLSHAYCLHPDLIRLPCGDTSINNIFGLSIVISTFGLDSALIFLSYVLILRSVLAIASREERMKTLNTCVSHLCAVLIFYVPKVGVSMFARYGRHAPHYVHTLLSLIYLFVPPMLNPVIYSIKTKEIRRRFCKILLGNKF
Outline: as §1

[6] = target: T6, UniProt Q920P1
T6 sequence (whole entry): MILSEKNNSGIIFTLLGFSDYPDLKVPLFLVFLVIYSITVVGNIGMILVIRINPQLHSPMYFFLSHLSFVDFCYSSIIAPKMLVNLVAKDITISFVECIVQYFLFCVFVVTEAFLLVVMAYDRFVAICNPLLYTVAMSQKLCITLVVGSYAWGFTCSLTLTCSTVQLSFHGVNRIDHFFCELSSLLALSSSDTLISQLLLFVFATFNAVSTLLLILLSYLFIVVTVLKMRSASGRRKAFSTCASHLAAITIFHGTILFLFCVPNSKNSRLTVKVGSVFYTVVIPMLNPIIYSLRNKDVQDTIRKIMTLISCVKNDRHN
Outline: as §1

[7] = target: T7, UniProt Q8VH18
T7 sequence (whole entry): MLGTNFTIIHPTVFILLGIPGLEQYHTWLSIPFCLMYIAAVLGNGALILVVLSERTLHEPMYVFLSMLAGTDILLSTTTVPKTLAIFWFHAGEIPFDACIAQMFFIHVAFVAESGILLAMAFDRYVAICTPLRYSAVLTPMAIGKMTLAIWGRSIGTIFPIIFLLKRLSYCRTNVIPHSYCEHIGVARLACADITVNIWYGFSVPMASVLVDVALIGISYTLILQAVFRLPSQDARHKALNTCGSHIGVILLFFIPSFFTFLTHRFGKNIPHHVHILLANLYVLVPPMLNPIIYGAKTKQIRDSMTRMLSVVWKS
Outline: as §1

Measured: odorant receptor agonist call

C=CC(=O)CCCCC
inactive: [1] | [2] | [3] | [4] | [5]

C=CC(=C)CCC=C(C)CCC=C(C)C
inactive: [1] | [2] | [3] | [4] | [5]

COc1cc(C=O)cc(OC)c1O
inactive: [6]

CCc1ccc(O)c(OC)c1
inactive: [6]

CC(C)CCN
inactive: [1] | [2] | [3] | [4] | [5]

CCOC(=O)CC(C)C
inactive: [1] | [2] | [3] | [4] | [5]

CCN(CC)CC
inactive: [1] | [2] | [3] | [4] | [5]

C=C1C2CCC(C2)C1(C)C (stereo not drawn)
inactive: [1] | [2] | [3] | [4] | [5]

COc1cnccn1
inactive: [1] | [2] | [3] | [4] | [5]

CCCC=O
inactive: [1] | [2] | [3] | [4] | [5]

CNc1ccccc1C(=O)OC
inactive: [1] | [2] | [3] | [4] | [5]

Cc1ccc(C(C)C)c(O)c1
inactive: [1] | [2] | [3] | [4] | [5]

CCCCOC(=O)CCC
inactive: [7]

CCC=CCCC=CC=O
inactive: [1] | [2] | [3] | [4] | [5]

COc1nccnc1C
inactive: [1] | [2] | [3] | [4] | [5]

CC=C(C)C=O
inactive: [1] | [2] | [3] | [4]
active: [5]

CCCCCOC(=O)CCC
inactive: [1] | [2] | [3] | [4] | [5]

CCCCCCCCCC=CC=O
inactive: [1] | [2] | [3] | [4] | [5]

CC(C)CS
inactive: [1] | [2] | [3] | [4] | [5]
